The source of these data is ChEMBL document CHEMBL1126799, “Synthesis of antimicrobial agents. 5. In vivo metabolism of 7-(4-hydroxypiperazin-1-yl)quinolones” (1993).

Structures are written as SMILES. In brackets after ≈: the same amount, converted by molar mass.

In general, MIC refers to the smallest concentration in the dilution series that meets the test's criterion for growth inhibition. Read a high MIC as a need for much substance. The term ED50 denotes the midpoint of the dose-response relation. A lower ED50 goes with an effect at a small dose.

In one assay the test system is Bacillus subtilis. The assay is described as follows: Tested in vitro against Bacillus subtilis ATCC 6633 by agar dilution method. The class given is functional. The gist of the method: (§1)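 MIC by 2-fold agar dilution on Mueller–Hinton agar (footnote says sensitivity test agar).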
A general note: Agar dilution tests growth on a series of plates holding different concentrations.

The subject of the next assay is Klebsiella pneumoniae. The assay is described as follows: Tested in vitro against Klebsiella pneumoniae PCI-602 by agar dilution method. Type of assay: functional. In outline: as §1
In assay [1] the test system is Staphylococcus aureus. The assay is described as follows: Tested in vivo against Staphylococcus aureus IID803 in mice after peroral dose of drug with 0.5% sodium carboxy methyl cellulose. The class given is functional. Conditions: po. In outline: (§2)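 Mice infected, then given compound orally 1 h post-infection as a suspension in 0.5% sodium CMC. ED50 calculated from cumulative mortality on day 7 post-infection by shortened Weil method.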

For another assay, the system named is Proteus vulgaris. Put plainly: Tested in vitro against Proteus vulgaris OX-19 by agar dilution method. The class given is functional. The gist of the method:
as §1

The subject of assay [2] is Pseudomonas aeruginosa. Put plainly: Tested in vitro against Pseudomonas aeruginosa E-2 by agar dilution method. The class given is functional. In outline: as §1
For a further assay, the system named is Serratia marcescens. Put plainly: Tested in vitro against Serratia marcescens IAM1184 by agar dilution method. The class given is functional. The gist of the method: as §1
The test system of a further assay is Salmonella typhimurium. Put plainly: Tested in vitro against Salmonella Typhimurium IID971 by agar dilution method. Type of assay: functional, Salmonella enterica subsp. enterica serovar Typhimurium. Conditions: Salmonella enterica. In outline:
as §1

Assay [3] relates to Staphylococcus aureus. Put plainly: Tested in vitro against Staphylococcus aureus FDA209P JC-1 by agar dilution method. The class given is functional. In outline: as §1
The test system of assay [4] is Staphylococcus aureus. The assay is described as follows: Tested in vitro against Staphylococcus aureus IID803 by agar dilution method. Type of assay: functional. In outline: as §1
For assay [5], the system named is Pseudomonas aeruginosa. The assay is described as follows: Tested in vitro against Pseudomonas aeruginosa IFO3445 by agar dilution method. The class given is functional. In outline: as §1
In assay [6] the test system is Pseudomonas aeruginosa. The assay is described as follows: Tested in vivo against Pseudomonas aeruginosa E-2 in mice after peroral dose of drug with 0.5% sodium carboxy methyl cellulose. The class given is functional. To be noted: po. The gist of the method:
as §2

In assay [7] the test system is Staphylococcus epidermidis. The assay is described as follows: Tested in vitro against Staphylococcus epidermidis IAM12896 by agar dilution method. Type of assay: functional. The gist of the method:
as §1

In another assay the test system is Escherichia coli. Put plainly: Tested in vitro against Escherichia coli NIHJ JC-2 by agar dilution method. The class given is functional. The gist of the method:
as §1

On to `CC1CN(c2c(F)cc3c(=O)c(C(=O)O)cn(C4CC4)c3c2F)CCN1` (stereo unspecified), for which the MIC against Bacillus subtilis came to 0.05 mg/L (≈ 0.138 µM); with Klebsiella pneumoniae, 0.0125 mg/L (≈ 0.0344 µM); against Proteus vulgaris, 0.05 mg/L (≈ 0.138 µM); in the assay on Pseudomonas aeruginosa [2], 1.56 mg/L (≈ 4.29 µM); in the assay on Serratia marcescens it was 0.39 mg/L (≈ 1.07 µM); against Salmonella typhimurium, 0.025 mg/L (≈ 0.0688 µM). Also, the MIC was determined as 0.39 mg/L (≈ 1.07 µM) in the assay with Staphylococcus aureus [3]; 0.2 mg/L (≈ 0.55 µM) with Staphylococcus aureus [4]; 1.56 mg/L (≈ 4.29 µM) against Pseudomonas aeruginosa [5]; 0.78 mg/L (≈ 2.15 µM) in assay [7]; 0.05 mg/L (≈ 0.138 µM) against Escherichia coli. Also, the ED50 was found to be 2.21 mg/kg in the assay on Staphylococcus aureus [1] and 8.84 mg/kg with Pseudomonas aeruginosa [6].

For `CC1CN(c2c(F)cc3c(=O)c(C(=O)O)cn(C4CC4)c3c2F)CC(C)N1O` (stereo unspecified), the MIC came out at 0.05 mg/L (≈ 0.127 µM) in the assay with Bacillus subtilis; 0.1 mg/L (≈ 0.254 µM) in the assay on Klebsiella pneumoniae; 0.39 mg/L (≈ 0.991 µM) with Proteus vulgaris; 12.5 mg/L (≈ 31.8 µM) against Pseudomonas aeruginosa [2]; 6.25 mg/L (≈ 15.9 µM) with Serratia marcescens; 0.78 mg/L (≈ 1.98 µM) in the assay with Salmonella typhimurium. Also, the MIC in the assay with Staphylococcus aureus [3] was found to be 0.2 mg/L (≈ 0.508 µM); in the assay on Staphylococcus aureus [4], 0.2 mg/L (≈ 0.508 µM); in the assay with Pseudomonas aeruginosa [5], 12.5 mg/L (≈ 31.8 µM); in assay [7], 0.39 mg/L (≈ 0.991 µM); against Escherichia coli it was 0.78 mg/L (≈ 1.98 µM). The ED50 in the assay with Staphylococcus aureus [1] is 1.67 mg/kg; in the assay with Pseudomonas aeruginosa [6] it was 35.4 mg/kg.

`O=C(O)c1cn(C2CC2)c2cc(N3CCNCC3)c(F)cc2c1=O` [CIPROFLOXACIN]: the MIC in the assay on Bacillus subtilis was 0.1 mg/L (≈ 0.302 µM); against Klebsiella pneumoniae it was 0.025 mg/L (≈ 0.0754 µM); in the assay on Proteus vulgaris, 0.05 mg/L (≈ 0.151 µM); against Pseudomonas aeruginosa [2], 0.78 mg/L (≈ 2.35 µM); against Serratia marcescens it was 0.39 mg/L (≈ 1.18 µM); in the assay with Salmonella typhimurium, 0.025 mg/L (≈ 0.0754 µM). Further, the MIC was 0.39 mg/L (≈ 1.18 µM) against Staphylococcus aureus [3], 0.78 mg/L (≈ 2.35 µM) with Staphylococcus aureus [4], 0.78 mg/L (≈ 2.35 µM) in the assay with Pseudomonas aeruginosa [5] and 1.56 mg/L (≈ 4.71 µM) in assay [7]. Also, the ED50 came to 35.4 mg/kg in the assay with Staphylococcus aureus [1] and 30.8 mg/kg in the assay with Pseudomonas aeruginosa [6].

For `O=C(O)c1cn(C2CC2)c2c(F)c(N3CCNCC3)c(F)cc2c1=O`, the MIC with Bacillus subtilis is 0.1 mg/L (≈ 0.286 µM); with Klebsiella pneumoniae, 0.025 mg/L (≈ 0.0716 µM); in the assay with Proteus vulgaris, 0.05 mg/L (≈ 0.143 µM); in the assay with Pseudomonas aeruginosa [2], 0.78 mg/L (≈ 2.23 µM); against Serratia marcescens it was 0.39 mg/L (≈ 1.12 µM); against Salmonella typhimurium, 0.025 mg/L (≈ 0.0716 µM). The MIC against Staphylococcus aureus [3] was determined as 0.2 mg/L (≈ 0.573 µM); against Staphylococcus aureus [4], 0.39 mg/L (≈ 1.12 µM); in the assay on Pseudomonas aeruginosa [5], 0.78 mg/L (≈ 2.23 µM); in assay [7] it was 0.78 mg/L (≈ 2.23 µM); against Escherichia coli it was 0.05 mg/L (≈ 0.143 µM). The ED50 with Staphylococcus aureus [1] worked out at 5.82 mg/kg; with Pseudomonas aeruginosa [6], 6.7 mg/kg.

Take `CCn1cc(C(=O)O)c(=O)c2cc(F)c(N3CCNCC3)cc21` [NORFLOXACIN]: the MIC with Bacillus subtilis was determined as 0.39 mg/L (≈ 1.22 µM); against Klebsiella pneumoniae it was 0.1 mg/L (≈ 0.313 µM); in the assay with Proteus vulgaris, 0.2 mg/L (≈ 0.626 µM); against Pseudomonas aeruginosa [2], 3.13 mg/L (≈ 9.8 µM); with Serratia marcescens it was 0.78 mg/L (≈ 2.44 µM); with Salmonella typhimurium it was 0.1 mg/L (≈ 0.313 µM). The MIC in the assay on Staphylococcus aureus [3] was found to be 0.39 mg/L (≈ 1.22 µM); in the assay with Staphylococcus aureus [4], 1.56 mg/L (≈ 4.89 µM); against Pseudomonas aeruginosa [5] it was 3.13 mg/L (≈ 9.8 µM); in assay [7], 3.13 mg/L (≈ 9.8 µM); against Escherichia coli, 0.39 mg/L (≈ 1.22 µM). Also, the ED50 in the assay on Staphylococcus aureus [1] was determined as 91.7 mg/kg; with Pseudomonas aeruginosa [6] it was 107 mg/kg.

For the molecule `CC1CN(c2c(F)cc3c(=O)c(C(=O)O)cn(C4CC4)c3c2F)CC(C)N1` (stereo unspecified), the MIC came out at 0.1 mg/L (≈ 0.265 µM) in the assay on Bacillus subtilis; 0.025 mg/L (≈ 0.0662 µM) in the assay with Klebsiella pneumoniae; 0.1 mg/L (≈ 0.265 µM) with Proteus vulgaris; 3.13 mg/L (≈ 8.29 µM) with Pseudomonas aeruginosa [2]; 0.78 mg/L (≈ 2.07 µM) against Serratia marcescens; 0.1 mg/L (≈ 0.265 µM) with Salmonella typhimurium. In addition, the MIC with Staphylococcus aureus [3] is 0.39 mg/L (≈ 1.03 µM); with Staphylococcus aureus [4], 0.39 mg/L (≈ 1.03 µM); in the assay with Pseudomonas aeruginosa [5] it was 3.13 mg/L (≈ 8.29 µM); in assay [7], 0.78 mg/L (≈ 2.07 µM); against Escherichia coli it was 0.1 mg/L (≈ 0.265 µM). Besides, the ED50 in the assay with Staphylococcus aureus [1] stood at 2.21 mg/kg; with Pseudomonas aeruginosa [6] it was 11.7 mg/kg.

On to `CC1CN(c2c(F)cc3c(=O)c(C(=O)O)cn(C4CC4)c3c2F)CCN1O` (stereo unspecified), for which the MIC against Bacillus subtilis is 0.025 mg/L (≈ 0.0659 µM); with Klebsiella pneumoniae, 0.025 mg/L (≈ 0.0659 µM); against Proteus vulgaris, 0.1 mg/L (≈ 0.264 µM); against Pseudomonas aeruginosa [2] it was 3.13 mg/L (≈ 8.25 µM); with Serratia marcescens, 0.78 mg/L (≈ 2.06 µM); with Salmonella typhimurium it was 0.05 mg/L (≈ 0.132 µM). The MIC with Staphylococcus aureus [3] turned out to be 0.39 mg/L (≈ 1.03 µM); against Staphylococcus aureus [4], 0.2 mg/L (≈ 0.527 µM); in the assay on Pseudomonas aeruginosa [5] it was 3.13 mg/L (≈ 8.25 µM); in assay [7], 0.78 mg/L (≈ 2.06 µM); against Escherichia coli, 0.1 mg/L (≈ 0.264 µM). For the same molecule, the ED50 in the assay with Staphylococcus aureus [1] is 1.67 mg/kg; with Pseudomonas aeruginosa [6], 22.9 mg/kg.

Turning to `CC1COc2c(N3CCN(C)CC3)c(F)cc3c(=O)c(C(=O)O)cn1c23` (stereo unspecified) [OFLOXACIN], the MIC stood at 0.2 mg/L (≈ 0.553 µM) against Bacillus subtilis; 0.1 mg/L (≈ 0.277 µM) in the assay with Klebsiella pneumoniae; 0.1 mg/L (≈ 0.277 µM) in the assay on Proteus vulgaris; 3.13 mg/L (≈ 8.66 µM) in the assay with Pseudomonas aeruginosa [2]; 0.78 mg/L (≈ 2.16 µM) against Serratia marcescens; 0.1 mg/L (≈ 0.277 µM) in the assay with Salmonella typhimurium. Further, the MIC is 0.39 mg/L (≈ 1.08 µM) in the assay on Staphylococcus aureus [3]; 0.78 mg/L (≈ 2.16 µM) with Staphylococcus aureus [4]; 3.13 mg/L (≈ 8.66 µM) in the assay with Pseudomonas aeruginosa [5]; 0.78 mg/L (≈ 2.16 µM) in assay [7]; 0.2 mg/L (≈ 0.553 µM) in the assay with Escherichia coli. The ED50 in the assay with Staphylococcus aureus [1] came to 8.84 mg/kg; in the assay with Pseudomonas aeruginosa [6], 54.5 mg/kg.

As for `O=C(O)c1cn(C2CC2)c2c(F)c(N3CCN(O)CC3)c(F)cc2c1=O`, the MIC in the assay with Bacillus subtilis came to 0.05 mg/L (≈ 0.137 µM); with Klebsiella pneumoniae it was 0.025 mg/L (≈ 0.0684 µM); in the assay with Proteus vulgaris, 0.05 mg/L (≈ 0.137 µM); with Pseudomonas aeruginosa [2] it was 1.56 mg/L (≈ 4.27 µM); in the assay on Serratia marcescens it was 0.78 mg/L (≈ 2.14 µM); against Salmonella typhimurium it was 0.025 mg/L (≈ 0.0684 µM). Further, the MIC against Staphylococcus aureus [3] was found to be 0.39 mg/L (≈ 1.07 µM); with Staphylococcus aureus [4] it was 0.39 mg/L (≈ 1.07 µM); against Pseudomonas aeruginosa [5] it was 1.56 mg/L (≈ 4.27 µM); in assay [7], 0.78 mg/L (≈ 2.14 µM); in the assay on Escherichia coli it was 0.1 mg/L (≈ 0.274 µM). Further, the ED50 with Staphylococcus aureus [1] amounted to 3.34 mg/kg; in the assay on Pseudomonas aeruginosa [6], 4.81 mg/kg.
